The values below come from ChEMBL document CHEMBL1156021, “Design, synthesis, and evaluation of novel 3-amino-4-hydrazine-cyclobut-3-ene-1,2-diones as potent and selective CXCR2 chemokine receptor antagonists” (Bioorg Med Chem Lett, 2009).

Series [1] has as its target T1, C-X-C chemokine receptor type 2 (Homo sapiens, UniProt P25025).
T1 sequence (P25025 whole entry): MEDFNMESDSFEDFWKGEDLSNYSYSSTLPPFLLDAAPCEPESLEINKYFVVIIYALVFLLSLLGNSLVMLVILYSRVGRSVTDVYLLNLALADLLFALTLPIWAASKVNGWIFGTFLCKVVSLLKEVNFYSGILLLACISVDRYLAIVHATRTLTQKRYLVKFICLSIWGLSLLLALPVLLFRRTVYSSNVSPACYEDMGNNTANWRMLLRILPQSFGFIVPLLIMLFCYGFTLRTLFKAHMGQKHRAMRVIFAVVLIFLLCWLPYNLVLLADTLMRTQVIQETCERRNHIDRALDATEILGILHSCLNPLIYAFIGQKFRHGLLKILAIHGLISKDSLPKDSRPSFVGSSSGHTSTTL
In words: Displacement of [125I]IL-8 from human CXCR2 expressed in mouse BaF3 cells by liquid scintillation counting. It is filed as cell-based. Put shortly:
(§1)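 SPA competition binding with receptor-overexpressing membranes (CXCR2 or CXCR1, CXCR1 at twice the membrane amount) mixed with 2 mg/mL wheatgerm-agglutinin-coated SPA beads. Buffer was 25 mM HEPES, 3 mM MgCl2, pH 7.4; the membrane and bead mix was held on ice 5 min. Tracer was [125I]IL-8 from a 0.040 nM stock. Compounds were half-log serially diluted in DMSO. Plates were incubated 2 h at room temperature, protected from light, then counted by liquid scintillation.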
Background: In a radioligand displacement assay an active substance lowers the binding of a labelled ligand.

Series [2] addresses T2, C-X-C chemokine receptor type 1 (Homo sapiens, UniProt P25024).
T2 sequence (P25024 whole entry): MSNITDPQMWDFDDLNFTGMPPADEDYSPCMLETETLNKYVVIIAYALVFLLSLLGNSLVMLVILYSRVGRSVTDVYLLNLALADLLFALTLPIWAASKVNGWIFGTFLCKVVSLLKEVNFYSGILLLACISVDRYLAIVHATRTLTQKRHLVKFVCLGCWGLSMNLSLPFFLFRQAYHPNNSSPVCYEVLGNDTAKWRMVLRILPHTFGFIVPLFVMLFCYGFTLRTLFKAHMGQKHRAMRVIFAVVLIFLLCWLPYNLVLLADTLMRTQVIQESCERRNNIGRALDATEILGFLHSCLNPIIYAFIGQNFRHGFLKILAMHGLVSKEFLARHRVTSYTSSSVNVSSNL
Description: Displacement of [125I]IL-8 from human CXCR1 expressed in mouse BaF3 cells by liquid scintillation counting. It is filed as cell-based. Summed up: as §1

A further series is filed under the species Homo sapiens. Description: Selectivity ratio of Ki for human CXCR1 to Ki for human CXCR2. Summed up: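 Scintillation proximity binding assays on membranes over-expressing CXCR2 or CXCR1, with CXCR1 membranes at twice the CXCR2 membrane level. Membranes were premixed with 2 mg/mL wheatgerm-agglutinin SPA beads in 25 mM HEPES, 3 mM MgCl2, pH 7.4, 5 min on ice. Half-log serial DMSO dilutions were added with [125I]IL-8 (0.040 nM stock). Plates were kept 2 h at room temperature in the dark, then read by scintillation counting.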

Series [3] in a line: Metabolic stability in human liver microsomes assessed as compound remaining at 1 uM after 120 mins. It is filed as ADME, Microsome. Particulars: read-out: Stability.
A short description of series [4]: Metabolic stability in human liver microsomes assessed as half life at 1 uM. The series is classed as ADME, Microsome. Background: Microsomes from liver hold many membrane-bound enzymes, among them those of drug oxidation.
The nature of series [5]: Metabolic stability in rat liver microsomes assessed as half life at 1 uM. The series is classed as ADME, Microsome.

The compound `CCN(CC)Nc1c(Nc2cccc(C(=O)N(C)C)c2O)c(=O)c1=O` had an IC50 in series [1] of 1.86 µM. For the same compound, the Ki in series [1] was determined as 0.12 µM; in series [2], 9.7 µM. Moreover, the Ratio Ki in the series listed under Homo sapiens was 80. Moreover, the remaining at 2 h, 1 µM in series [3] was greater than 50%. The results for the half-life at 1 µM in series [4] and in series [5] were greater than 2 h and 1.4 h, respectively.

Regarding `CCN(Cc1ccc(F)cc1)Nc1c(Nc2cccc(C(=O)N(C)C)c2O)c(=O)c1=O`, the results for the Ki in series [1] and in series [2] were 7.2 µM and greater than 12 µM, respectively.

As for `CCN(Nc1c(Nc2cccc(C(=O)N(C)C)c2O)c(=O)c1=O)c1ccccc1`, the Ki in series [1] worked out at 0.11 µM; in series [2], 4.1 µM. In addition, in the series filed under Homo sapiens, the Ratio Ki amounted to 40. Besides, the remaining at 2 h, 1 µM in series [3] was greater than 50%. In series [4], the half-life at 1 µM was greater than 2 h.

Compound `CCNNc1c(Nc2cccc(C(=O)N(C)C)c2O)c(=O)c1=O` gave an IC50 in series [1] of 5.49 µM. In other words, the single-digit micromolar range.

For `CCN(Nc1c(Nc2cccc(C(=O)N(C)C)c2O)c(=O)c1=O)C(C)=O`, in series [1], the IC50 was 3.29 µM and the inhibition constant (Ki) is 0.32 µM. Also, the Ki in series [2] is greater than 12 µM.

`CCN(Nc1c(Nc2cccc(C(=O)N(C)C)c2O)c(=O)c1=O)c1ccccn1`: the inhibition constant (Ki) in series [1] is 0.13 µM; in series [2], 5.2 µM. Besides, in the series filed under Homo sapiens, the Ratio Ki is 40. The remaining at 2 h, 1 µM in series [3] was greater than 50%. In series [4], the half-life at 1 µM was greater than 2 h.

Take `CCN(Nc1c(Nc2cccc(C(=O)N(C)C)c2O)c(=O)c1=O)c1ccc(OC)cc1`: the Ki in series [1] was found to be 0.18 µM; in series [2], 6.5 µM. Further, the Ratio Ki in the series filed under Homo sapiens was found to be 40.

As for `CCN(Nc1c(Nc2cccc(C(=O)N(C)C)c2O)c(=O)c1=O)C(=O)c1ccc(F)cc1`, the Ki is 0.26 µM in series [1] and greater than 12 µM in series [2]. In addition, the Ratio Ki in the series filed under Homo sapiens was greater than 46.

In the case of `CCN(Nc1c(Nc2cccc(C(=O)N(C)C)c2O)c(=O)c1=O)c1ccc(F)cc1`, the Ki in series [1] is 0.55 µM; in series [2] it was greater than 12 µM. In addition, the Ratio Ki in the series filed under Homo sapiens is greater than 20.

The term IC50 denotes the concentration that gives 50% inhibition. The low end stands for inhibition by little substance, the high end for a need for much substance. The Ki is a measure of affinity in units of concentration, obtained from inhibition or displacement. Read a high Ki as weaker binding. In general, half-life refers to the time in which the quantity being followed falls by half.
